Data: ChEMBL document CHEMBL1250466, “CLEFMA-an anti-proliferative curcuminoid from structure-activity relationship studies on 3,5-bis(benzylidene)-4-piperidones” (Bioorg Med Chem, 2010)
Active and inactive are the calls of the source. The rule behind the calls is not given here.

Assays:
[1] = Antiproliferative activity against human H441 cells assessed as decrease of hexosaminidase activity after 24 hrs; assay type: functional, cell-based; conditions: NCI-H441, 24 h
In short: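 H441 (NCI-H441) cells in McCoy's 5A with 5% heat-inactivated FBS, gentamicin 50 μg/ml, 37 °C, 5% CO2; 10×10^3 cells/well seeded, attached overnight. Compounds in DMSO (0.1% final) at 1, 10, 25, 100 μM for 24 h. Hexosaminidase substrate in citrate pH 5, 30 min 37 °C, stopped with glycine/EDTA pH 10.4, A405. Triplicate, repeated at least twice; IC50 from linear or exponential fit of concentration vs activity.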

NCI-H441 [2] = assay: Induction of autophagy in human H441 cells assessed as chromatin condensation at 1 to 10 uM after 24 by transmission electron microscopic analysis; assay type: functional, cell-based
In short: (§1)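 H441 cells exposed 24 h at 1 and 10 μM, then fixed 4 h at room temperature in 0.1 M cacodylate with 4% PFA and 2% glutaraldehyde. Post-fixed in 1% osmium tetroxide 1.5 h, dehydrated through a graded ethanol series, ultrasections stained with Sato's lead. Imaged by transmission electron microscopy at 2500×; untreated cells as controls.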

NCI-H441 [3] = assay: Induction of autophagy in human H441 cells assessed as peri-nuclear accumulation of mitochondria at 1 to 10 uM after 24 by transmission electron microscopic analysis; assay type: functional; in short: as §1
NCI-H441 [4] = assay: Induction of autophagosome formation in human H441 cells at 10 uM after 24 using monodansylcadaverine staining by fluorescent microscopic analysis in presence of 3-methyladenine; assay type: functional, cell-based
In short: (§2)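 H441 cells labeled with the autophagic-vacuole marker monodansylcadaverine after treatment and examined by fluorescence microscopy; autophagy inhibition tested with 3-methyladenine.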

NCI-H441 [5] = assay: Induction of autophagy in human H441 cells assessed as large single-walled autophagic vacuoles at 1 to 10 uM after 24 by transmission electron microscopic analysis; assay type: functional, cell-based; in short: as §1
NCI-H441 [6] = assay: Induction of autophagy in human H441 cells assessed as peri-nuclear accumulation of cell organelles at 1 to 10 uM after 24 by transmission electron microscopic analysis; assay type: functional, cell-based; in short: as §1
NCI-H441 [7] = assay: Induction of autophagy in human H441 cells assessed as double-membrane pre-autophagosomal structures containing cell organelles at 1 to 10 uM after 24 hrs by transmission electron microscopic analysis; assay type: functional, cell-based; in short: as §1
NCI-H441 [8] = assay: Induction of autophagy in human H441 cells assessed as blebbing of nuclear membrane at 1 to 10 uM after 24 by transmission electron microscopic analysis; assay type: functional, cell-based; in short: as §1
NCI-H441 [9] = assay: Induction of autophagosome formation in human H441 cells at 10 uM after 24 using monodansylcadaverine staining by fluorescent microscopic analysis; assay type: functional, cell-based; in short: as §2
PANC-1 = assay: Antiproliferative activity against human PANC1 cells assessed as decrease of hexosaminidase activity at 1 to 100 uM after 24 to 72 hrs; assay type: functional, cell-based
In short: (§3)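 Cells kept as for H441 but in RPMI 1640 with 5% heat-inactivated FBS and gentamicin 50 μg/ml; 10×10^3 cells/well seeded, attached overnight. Compounds in DMSO (0.1% final) at 1, 10, 25, 100 μM for 24, 48 and 72 h. Remaining cells read by hexosaminidase activity (substrate in citrate pH 5, 30 min 37 °C, glycine/EDTA pH 10.4 stop, A405) as percent of DMSO control; triplicate, repeated at least twice.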

PC-3 = assay: Antiproliferative activity against human PC3 cells assessed as decrease of hexosaminidase activity at 1 to 100 uM after 24 to 72 hrs; assay type: functional, cell-based; in short: as §3
NCI-H441 [10] = assay: Induction of apoptosis in human H441 cells assessed as caspase cleavage by immunoblotting; assay type: functional, cell-based
NCI-H441 [11] = assay: Induction of apoptosis in human H441 cells assessed as caspase 3 activation by immunoblotting; assay type: functional, cell-based
NCI-H441 [12] = assay: Induction of apoptosis in human H441 cells; assay type: functional, cell-based
MIA PaCa-2 = assay: Antiproliferative activity against human MIAPaCa2 cells assessed as decrease of hexosaminidase activity at 1 to 100 uM after 24 to 72 hrs; assay type: functional, cell-based; in short: as §3
NCI-H441 [13] = assay: Induction of apoptosis in human H441 cells assessed as caspase 3/7 activation by immunoblotting; assay type: functional, cell-based

**Q.** With O=C(CCC(=O)N1C/C(=C\c2ccccc2F)C(=O)/C(=C/c2ccccc2F)C1)N[C@@H]1[C@@H](O)[C@H](O)[C@@H](CO)O[C@H]1O as the molecule, how does the IC50 [1] read?
**A.** 79 µM

**Q.** Which IC50 [1] does the source give for CCCCCCCCCC/C=C/C(CC(=O)O)C(=O)N1C/C(=C\c2ccccc2F)C(=O)/C(=C/c2ccccc2F)C1 (configuration not stated) here?
**A.** 58 µM

**Q.** Which Activity (NCI-H441 [2]) does the source give for O=C1/C(=C/c2ccccc2F)CNC/C1=C\c1ccccc1F here?
**A.** inactive

**Q.** What about the Activity (NCI-H441 [3]) of the same molecule?
**A.** Active

**Q.** What about the IC50 [1] of the same molecule?
**A.** 44 µM

**Q.** What about the Activity (NCI-H441 [4]) of the same molecule?
**A.** inactive

**Q.** And the Activity (NCI-H441 [5])?
**A.** Active

**Q.** What about the Activity (NCI-H441 [6]) of the same molecule?
**A.** Active

**Q.** What about the Activity (NCI-H441 [7]) of the same molecule?
**A.** Active

**Q.** What about the Activity (NCI-H441 [8]) of the same molecule?
**A.** Active

**Q.** And the Activity (NCI-H441 [9])?
**A.** Active

**Q.** With O=CN1C/C(=C\c2ccccc2F)C(=O)/C(=C/c2ccccc2F)C1 as the molecule, how does the IC50 [1] read?
**A.** 49 µM

**Q.** Which IC50 [1] does the source give for CCCCCCCCCCCCCCCC/C=C/C(CC(=O)O)C(=O)N1C/C(=C\c2ccccc2F)C(=O)/C(=C/c2ccccc2F)C1 (configuration not stated) here?
**A.** 84 µM

**Q.** For O=C1/C(=C/c2ccccc2Br)CNC/C1=C\c1ccccc1Br, which IC50 [1] is on record?
**A.** 6 µM

**Q.** With O=C(O)CCC(=O)N1C/C(=C\c2ccccc2F)C(=O)/C(=C/c2ccccc2F)C1 as the molecule, how does the IC50 [1] read?
**A.** 69 µM

**Q.** For O=C1/C(=C/c2ccccc2Cl)CNC/C1=C\c1ccccc1Cl, which IC50 [1] is on record?
**A.** 5 µM

**Q.** Which IC50 [1] does the source give for O=C1/C(=C/c2ccc(F)cc2)CNC/C1=C\c1ccc(F)cc1 here?
**A.** 45.7 µM

**Q.** For O=C1/C(=C/c2ccccc2F)CN(C(=O)C2CCCCC2C(=O)O)C/C1=C\c1ccccc1F (configuration not stated), which IC50 [1] is on record?
**A.** 55 µM

**Q.** Which IC50 [1] does the source give for O=C1/C(=C/c2cccc(Cl)c2)CNC/C1=C\c1cccc(Cl)c1 here?
**A.** 50 µM

**Q.** With O=C(CN1C/C(=C\c2ccccc2F)C(=O)/C(=C/c2ccccc2F)C1)NCc1ccc(F)cc1 as the molecule, how does the IC50 [1] read?
**A.** 46 µM

**Q.** With O=C1/C(=C/c2ccccc2)CNC/C1=C\c1ccccc1 as the molecule, how does the IC50 [1] read?
**A.** 12 µM

**Q.** With CCCCCCCCCCCCCCCCNC(=O)CCC(=O)N1C/C(=C\c2ccccc2F)C(=O)/C(=C/c2ccccc2F)C1 as the molecule, how does the IC50 [1] read?
**A.** 64 µM

**Q.** With CN(C)c1ccc(/C=C2\CNC/C(=C\c3ccc(N(C)C)cc3)C2=O)cc1 as the molecule, how does the IC50 [1] read?
**A.** 101 µM

**Q.** For Cc1ccc(S(=O)(=O)N2C/C(=C\c3ccccc3F)C(=O)/C(=C/c3ccccc3F)C2)cc1, which IC50 [1] is on record?
**A.** 50 µM

**Q.** Which IC50 [1] does the source give for O=C(O)/C=C/C(=O)N1C/C(=C\c2ccccc2F)C(=O)/C(=C/c2ccccc2F)C1 here?
**A.** 29 µM

**Q.** With O=C1/C(=C/c2ccc(Cl)cc2)CNC/C1=C\c1ccc(Cl)cc1 as the molecule, how does the IC50 [1] read?
**A.** 87 µM

**Q.** For CC(=O)N1C/C(=C\c2ccccc2F)C(=O)/C(=C/c2ccccc2F)C1, which IC50 [1] is on record?
**A.** 54 µM

**Q.** Which IC50 [1] does the source give for O=C1/C(=C/c2ccccc2F)CN(C(=O)c2ccccc2C(=O)O)C/C1=C\c1ccccc1F here?
**A.** 56 µM

**Q.** With CCCCCCCCCCCC/C=C/C(CC(=O)O)C(=O)N1C/C(=C\c2ccccc2F)C(=O)/C(=C/c2ccccc2F)C1 (configuration not stated) as the molecule, how does the IC50 [1] read?
**A.** 47 µM

**Q.** With O=C(O)CCCC(=O)N1C/C(=C\c2ccccc2F)C(=O)/C(=C/c2ccccc2F)C1 as the molecule, how does the IC50 [1] read?
**A.** 60 µM

**Q.** For O=C(O)/C=C\C(=O)N1C/C(=C\c2ccccc2Cl)C(=O)/C(=C/c2ccccc2Cl)C1, which Activity (NCI-H441 [2]) is on record?
**A.** inactive

**Q.** And the Activity (NCI-H441 [3])?
**A.** Active

**Q.** And the IC50 [1]?
**A.** 1 µM

**Q.** What about the Activity (NCI-H441 [4]) of the same molecule?
**A.** inactive

**Q.** What about the Activity (PANC-1) of the same molecule?
**A.** Active

**Q.** And the Activity (PC-3)?
**A.** Active

**Q.** What about the Activity (NCI-H441 [10]) of the same molecule?
**A.** inactive

**Q.** And the Activity (NCI-H441 [11])?
**A.** inactive

**Q.** What about the Activity (NCI-H441 [5]) of the same molecule?
**A.** Active

**Q.** What about the Activity (NCI-H441 [6]) of the same molecule?
**A.** Active

**Q.** And the Activity (NCI-H441 [12])?
**A.** inactive

**Q.** What about the Activity (NCI-H441 [7]) of the same molecule?
**A.** Active

**Q.** What about the Activity (NCI-H441 [8]) of the same molecule?
**A.** Active

**Q.** And the Activity (MIA PaCa-2)?
**A.** Active

**Q.** What about the Activity (NCI-H441 [13]) of the same molecule?
**A.** inactive

**Q.** And the Activity (NCI-H441 [9])?
**A.** Active

**Q.** With O=C1/C(=C/c2ccccc2[N+](=O)[O-])CNC/C1=C\c1ccccc1[N+](=O)[O-] as the molecule, how does the IC50 [1] read?
**A.** 93 µM
